# Source: PubChem BioAssay
# The full list was thinned out, with hits kept by preference.
# RORA inh: RORA (human) inhibition. P35398. CHO-K1 Gal4-RORA LBD luciferase reporter, luminescence. inhibition, % at 10 µM. actives 0.43% (n = 65,000). AID 561;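 active = inhibition above the mean of all tested compounds plus 3 SD, cut at about 52% in these data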;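 also: 0% = RORA-transfected cells with DMSO and 100% = mock-transfected cells lacking RORA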
# Target sequence (P35398 whole entry, looked up, the tested form may be a part): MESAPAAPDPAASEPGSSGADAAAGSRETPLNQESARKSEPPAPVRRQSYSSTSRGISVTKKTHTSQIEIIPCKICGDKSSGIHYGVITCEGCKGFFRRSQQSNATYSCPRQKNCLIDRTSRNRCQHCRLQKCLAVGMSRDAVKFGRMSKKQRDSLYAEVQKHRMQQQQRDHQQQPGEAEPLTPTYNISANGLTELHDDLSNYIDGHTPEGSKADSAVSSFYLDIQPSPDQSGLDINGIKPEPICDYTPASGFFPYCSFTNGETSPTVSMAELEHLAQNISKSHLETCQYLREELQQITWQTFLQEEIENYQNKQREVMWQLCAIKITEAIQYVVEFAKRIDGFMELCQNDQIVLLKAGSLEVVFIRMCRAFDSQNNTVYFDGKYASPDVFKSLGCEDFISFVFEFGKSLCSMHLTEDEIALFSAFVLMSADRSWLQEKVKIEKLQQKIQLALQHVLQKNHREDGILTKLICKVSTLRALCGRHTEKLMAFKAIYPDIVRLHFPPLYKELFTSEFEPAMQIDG
#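 Test system: CHO-K1 cells with Gal4-hRORA LBD fusion and pG5-luc reporter | Timing: 20 h compound treatment, 37 °C | Detection: Luminescence from basal luciferase reporter expression | Read-out basis: % inhibition of basal luciferase versus +RORA/-RORA DMSO controls | Repeats: One measurement per compound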
# * = called active by the depositor.
SMILES,RORA inh
CC(=O)NCCn1c(SCC(=O)NCC2CCCO2)nc2ccccc2c1=O (stereo not drawn),5.6
CCOc1ccc(-c2nnc3ccc(SCc4ccc(C(=O)OC)o4)nn23)cc1,-5.1
Cc1nc(SCC(=O)Nc2c(C)n(C)n(-c3ccccc3)c2=O)n[nH]1,4.7
Cc1ccc(N2C(N)=NC(N)=NC23CCCC3)c(C)c1,14.2
CCOc1ccc(-c2nc(CSCC(=O)NCCN3CCOCC3)c(C)o2)cc1,71.2*
CCc1ccc(OCc2nc(-c3ccccn3)no2)c(Br)c1,10.0
CCOc1ccccc1Nc1ncnc2ccccc12,-14.0
Cn1ccnc1-c1nc2ccccc2[nH]c1=O,5.9
CCOC(=O)N1CCN(C2=NC3(CCCCC3)C(C#N)C(=O)N2)CC1 (stereo not drawn),-7.6
Cc1nc2cc(NC(=O)NCCC3=CCCCC3)ccc2o1,-72.9
O=C(N1CCN(Cc2ccc3c(c2)OCO3)CC1)C12CC3CC(CC(C3)C1)C2,7.9
c1ccc2nc(-c3nc4ccccc4[nH]3)ccc2c1,66.5*
O=C(c1cccnc1)N1CCN(C(=O)c2cccs2)CC1,-1.2
Cc1ccc2[nH]c(-c3cccc(N)c3)cc2c1,-54.9
CCOC(=O)CS(=O)(=O)c1nc(-c2ccccc2)cc(C(F)(F)F)n1,60.2*
C=CCOc1ccc(C2c3c(oc4ccccc4c3=O)C(=O)N2c2ccccn2)cc1OCC (stereo not drawn),-10.5
O=C(Nc1nc(-c2ccccc2)cs1)c1cccs1,-56.6
COc1ccc(CN(CC(=O)NCC2CCCO2)C(=O)CCC(=O)Nc2cc(C)ccn2)cc1 (stereo not drawn),-9.0
CC(Sc1ccc2ccccc2n1)C(=O)O (stereo not drawn),0.9
O=C(Cn1c(=O)sc2ccccc21)NCc1ccco1,5.9
CCCN(Cc1ccccc1)S(=O)(=O)c1ccc(N2C(=O)CCC2=O)cc1,-7.4
COc1ccc(S(=O)(=O)CCC(=O)NC2CCCCC2)cc1,6.1
COC(=O)/C(=C1/Oc2cc(C)oc(=O)c2S1)C(F)(F)F,94.7*
O=C(CSCC(=O)NCc1ccco1)NCc1ccco1,8.5
Cc1ccc2c(c1)C(N1CCCC1=O)CC(c1ccco1)N2 (stereo not drawn),-52.2
SMILES,RORA inh
O=C1CN(C(=O)CSc2nnnn2-c2ccc(Cl)cc2)c2ccccc2N1,1.0
CCc1cc2c3c(c(=O)oc2cc1O)CCCC3,0.5
Cc1nn(-c2nc3ccccc3[nH]2)c(N)c1-c1ccccc1,-54.3
CCOC(=O)CS(=O)(=O)c1nc(-c2ccc(F)cc2)cc(C(F)(F)F)n1,60.9*
COc1ccccc1C(=O)Nc1c2c(nn1-c1cccc(C)c1C)CS(=O)(=O)C2,19.7
O=C(Nc1ccc2c(c1)OCCO2)C1CCN(S(=O)(=O)c2ccc(Br)s2)CC1,-7.4
O=C(Nc1ccc2c(c1)OCO2)c1cccc(F)c1,-52.0
CCCNc1nc2c(c(=O)n(C)c(=O)n2C)n1Cc1cccc(C)c1,55.2*
COc1ccc(/C=N\n2nnc3ccccc32)cc1,74.4*
COc1cccc(N2CCN(c3ncnc4c3[nH]c3ccc(F)cc34)CC2C)c1 (stereo not drawn),95.2*
Cc1cc(NC(=O)c2ccc3c(c2)OCCO3)no1,58.9*
COc1cccc(-c2cc(C(=O)N3C(C)CCCC3C)no2)c1 (stereo not drawn),-66.9
COc1ccc(-c2nc(CSCC(=O)NCc3ccco3)c(C)o2)cc1,72.2*
CCNc1nc(N)c(C(=O)c2ccc(Cl)s2)s1,-49.8
O=C(CSCc1cccc(F)c1)N1CCN(c2ccccc2)CC1,-52.6
CNC(=O)NC(=O)COC(=O)CCCOc1ccc(OC)cc1,10.3
Cc1ccc(Sc2oc(/C=N/n3cnnc3)cc2Br)cc1,15.5
CN1CC(=O)N(CCOc2ccccc2)C1=O,6.4
Cc1cc(/C=N/n2cnnc2)c(C)n1-c1ccc(OCc2ccc(F)cc2)cc1,70.3*
OCCNc1nc(OCC(F)(F)F)nc(N2CCN(C34CC5CC(CC(C5)C3)C4)CC2)n1,21.3
Cc1ccc(-c2ccc(/C=N/c3ncn[nH]3)o2)cc1Cl,-4.7
Cc1cc(C(=O)OCC(=O)N2C(C)CCCC2C)c(C)o1 (stereo not drawn),3.2
Cc1ccc(S(=O)(=O)Nc2cccc3ncccc23)s1,80.2*
COc1ccccc1-c1cc(C(F)(F)F)nc(S(=O)(=O)CCCC(=O)Nc2cc(C)on2)n1,70.3*
COC(=O)c1c(-c2cccnc2)csc1NC(=O)c1cc(C)on1,-56.8
SMILES,RORA inh
CCC(C(=O)Nc1ccccc1OC)n1c(C(=O)OC)cc2ccsc21 (stereo not drawn),5.2
COC(=O)c1ccc(-c2nc(-c3cccs3)no2)cc1,51.7*
COc1ccc(N(CC(=O)NCc2ccco2)S(C)(=O)=O)cc1Cl,1.4
Cn1c(NCc2ccccc2)nc2c1c(=O)n(Cc1ccc(Br)cc1)c(=O)n2C,7.4
O=C(OCc1c(F)cccc1Cl)c1cnccn1,1.2
COc1ccccc1-c1cc(C(F)(F)F)nc(S(=O)(=O)CCCC(=O)NC(C)C)n1,57.0*
Cn1cc(Cl)c(-c2nc3ccccc3[nH]2)n1,-55.6
COc1ccc(CN2C(=O)CCC2(C)C(=O)NC2CCCCCC2)cc1 (stereo not drawn),4.2
O=C(c1ccco1)N(Cc1cccs1)C1CCS(=O)(=O)C1 (stereo not drawn),-8.1
O=C1C2C3C=CC(C3)C2C(=O)N1c1ccc(-c2nc3ccccc3o2)cc1 (stereo not drawn),-72.8
Cc1ccc2c(=O)c(CN(C)C3CCN(C)CC3)c(C)[nH]c2c1C,17.8
Cc1cc(C(=O)CN2C(=O)c3ccccc3S2(=O)=O)c(C)n1CC1CCCO1 (stereo not drawn),61.7*
CS(=O)(=O)N(CC(=O)O)c1cc(Cl)cc(Cl)c1,10.1
CCOC(=O)c1ccc(Oc2cc(C)nc(SC)n2)cc1,-56.6
O=C(CCCNS(=O)(=O)c1cccc2nsnc12)NCc1ccc(F)cc1,11.6
CCn1c(NCc2ccccn2)nc2c1c(=O)n(C)c(=O)n2C,-1.8
CCN(CC)S(=O)(=O)c1ccc2c(c1)c(=O)c(C(=O)N1CCN(c3ccccc3)CC1)cn2C,0.4
Cc1cccc2cc(COC(=O)COc3ccccc3)c(=O)[nH]c12,-10.0
O=C(Nc1ccc(Cc2ccncc2)cc1)c1ccco1,-31.5
CCOc1ccccc1OCC(=O)Nc1ccc(S(=O)(=O)N(C)C)cc1,5.2
COc1nc(C)ccc1-c1noc(-c2ccccn2)n1,-61.2
COc1ccc(CNC(=O)CS(=O)Cc2nc(-c3ccc(C)cc3)oc2C)cc1 (stereo not drawn),-0.2
N#C/C(=C/c1ccc(N2CCCCCC2)o1)c1ccc(F)cc1,62.1*
O=S(=O)(NCCOC12CC3CC(CC(C3)C1)C2)c1cccc2nsnc12,23.2
CN(CC(=O)NCc1ccco1)S(=O)(=O)c1ccc2c(c1)n(C)c(=O)c(=O)n2C,15.0
SMILES,RORA inh
CC1CCc2ccccc2N1C(=O)c1cccs1 (stereo not drawn),2.4
COc1ccccc1-c1nnc2sc(-c3ccc(N(C)C)cc3)nn12,56.8*
CC1(C)CC(=O)c2cnc(NC(=O)C3CCCC3)nc2C1,-7.1
CCCc1nnc(NC(=O)CNc2ccc(F)cc2)s1,5.1
Cc1ccc2[nH]c3c(N4CCN(Cc5ccc6c(c5)OCO6)CC4)ncnc3c2c1,81.6*
CC(C)OC(=O)C(NC(=O)c1ccccc1)=C1CCCCC1,-1.5
Cc1ccc2[nH]c3c(N4CCCCCC4)ncnc3c2c1,77.7*
